For orientation: IC50 means the concentration needed to halve the response being measured.

Where “and” joins values, the source holds several entries; their conditions need not be identical. Equal values may be shown once. Peptide text beside a SMILES is read from it. * marks the point of attachment. Cbz = O=C(OCc1ccccc1)*; CH2F = FC*

What all share (format): biochemical
One test concerns the target T1, caspase-6 (Homo sapiens, UniProt P55212).
T1 sequence (P55212 24-179 limits assumed): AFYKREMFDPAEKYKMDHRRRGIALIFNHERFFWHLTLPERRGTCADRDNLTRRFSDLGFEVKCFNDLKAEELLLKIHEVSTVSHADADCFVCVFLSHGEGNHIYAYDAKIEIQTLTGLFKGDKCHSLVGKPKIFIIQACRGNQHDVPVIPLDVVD
T1 sequence (P55212 194-293 limits assumed): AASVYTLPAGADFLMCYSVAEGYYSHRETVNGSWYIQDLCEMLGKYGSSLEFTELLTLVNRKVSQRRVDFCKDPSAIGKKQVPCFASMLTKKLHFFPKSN
The experiment in a line: In vitro inhibition assay, caspase-6. Put shortly:
(§1)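 Recombinant caspase at 0.25 activity units/µL in pH 7 PIPES buffer (100 mM NaCl, 10 mM DTT, 1 mM EDTA, 0.1% CHAPS, 10% sucrose). Saturating AMC substrate: Ac-WEHD 200 µM (caspase-1, -5) or 1000 µM (-4, -11); Ac-DEVD 100 µM (-3, -6, -7), or 25 µM for -3/-7 with a pan-caspase FMK inhibitor. Fluorescence read every 5 min. Background-subtracted linear rates normalised to no-inhibitor; three runs pooled and fitted to Y=100/(1+X/IC50).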

For a further test, the target named is T2, caspase-9 (Homo sapiens, UniProt P55211).
T2 sequence (P55211 1-315 limits assumed): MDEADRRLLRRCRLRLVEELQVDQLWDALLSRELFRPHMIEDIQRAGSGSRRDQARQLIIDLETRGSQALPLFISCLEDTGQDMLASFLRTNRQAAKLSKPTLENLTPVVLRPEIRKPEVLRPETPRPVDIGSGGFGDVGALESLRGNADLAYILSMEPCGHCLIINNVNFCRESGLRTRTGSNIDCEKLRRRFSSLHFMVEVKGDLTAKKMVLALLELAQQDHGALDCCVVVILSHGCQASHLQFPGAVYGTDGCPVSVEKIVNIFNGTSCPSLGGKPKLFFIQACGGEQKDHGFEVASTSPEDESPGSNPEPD
T2 sequence (P55211 331-416 limits assumed): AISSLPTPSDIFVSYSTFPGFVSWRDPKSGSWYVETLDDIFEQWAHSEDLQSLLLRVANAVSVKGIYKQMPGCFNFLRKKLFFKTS
The experiment in a line: In vitro inhibition assay, caspase-9. The note with it: IC50, caspase-9 (different preparation), 1 activity unit/μL, 200 μM Ac-LEHD-AMC substrate.

The next test has as its target T3, caspase-1 (Homo sapiens, UniProt P29466).
T3 sequence (P29466 120-297 limits assumed): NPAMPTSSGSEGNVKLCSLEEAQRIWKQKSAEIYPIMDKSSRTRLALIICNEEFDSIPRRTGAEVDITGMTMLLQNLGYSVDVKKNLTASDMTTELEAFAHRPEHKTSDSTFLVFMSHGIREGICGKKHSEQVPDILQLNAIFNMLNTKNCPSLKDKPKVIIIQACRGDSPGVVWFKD
T3 sequence (P29466 317-404 limits assumed): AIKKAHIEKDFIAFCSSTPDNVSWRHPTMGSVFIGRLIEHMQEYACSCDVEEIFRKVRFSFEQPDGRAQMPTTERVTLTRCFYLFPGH
As to the kind of experiment: In vitro inhibition assay, caspase-1. Put shortly:
as §1

The next test concerns the target T4, caspase-10 (Homo sapiens, UniProt Q92851).
T4 sequence (Q92851 220-415 limits assumed): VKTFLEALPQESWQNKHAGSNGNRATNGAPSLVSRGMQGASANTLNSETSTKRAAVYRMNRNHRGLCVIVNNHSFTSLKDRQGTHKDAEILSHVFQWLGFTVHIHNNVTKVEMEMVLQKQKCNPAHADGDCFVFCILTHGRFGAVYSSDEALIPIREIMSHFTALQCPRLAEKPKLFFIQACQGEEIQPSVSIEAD
T4 sequence (Q92851 416-521 limits assumed): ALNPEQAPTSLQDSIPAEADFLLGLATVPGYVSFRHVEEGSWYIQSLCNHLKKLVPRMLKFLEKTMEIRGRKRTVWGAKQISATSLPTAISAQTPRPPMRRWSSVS
As to the kind of experiment: In vitro inhibition assay, caspase-10. The note with it: IC50, caspase-10, 0.25 activity units/μL, 200 μM Ac-LEHD-AMC substrate.

The target in another test is T5, caspase-7 (Homo sapiens, UniProt P55210).
T5 sequence (P55210 24-198 limits assumed): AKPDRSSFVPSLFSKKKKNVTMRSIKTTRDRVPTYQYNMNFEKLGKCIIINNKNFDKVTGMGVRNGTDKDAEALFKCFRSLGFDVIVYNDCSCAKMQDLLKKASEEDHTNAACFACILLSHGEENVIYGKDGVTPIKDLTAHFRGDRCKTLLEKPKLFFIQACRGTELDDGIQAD
T5 sequence (P55210 207-303 limits assumed): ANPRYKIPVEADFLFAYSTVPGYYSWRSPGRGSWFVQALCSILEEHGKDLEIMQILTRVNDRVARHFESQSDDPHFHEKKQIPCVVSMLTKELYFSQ
The experiment in a line: In vitro inhibition assay, caspase-7. Put shortly:
as §1

For a further test, the target named is T6, caspase-3 (Homo sapiens, UniProt P42574).
T6 sequence (P42574 29-175 limits assumed): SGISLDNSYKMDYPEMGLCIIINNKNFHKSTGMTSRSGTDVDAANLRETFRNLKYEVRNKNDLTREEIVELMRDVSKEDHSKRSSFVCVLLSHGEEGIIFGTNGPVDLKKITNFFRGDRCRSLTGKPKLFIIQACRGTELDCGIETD
T6 sequence (P42574 176-277 limits assumed): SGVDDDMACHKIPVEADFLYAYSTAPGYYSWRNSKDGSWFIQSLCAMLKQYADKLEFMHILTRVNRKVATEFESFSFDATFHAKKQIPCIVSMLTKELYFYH
As to the kind of experiment: In vitro inhibition assay, caspase-3. Put shortly:
as §1

The target of a further test is caspase-8 (Homo sapiens, UniProt Q14790). The experiment in a line: In vitro inhibition assay, caspase-8. The note with it: IC50, caspase-8, 0.25 activity units/μL, 200 μM Ac-LEHD-AMC substrate.
Chain of caspase-8 (Q14790 217-374 limits assumed): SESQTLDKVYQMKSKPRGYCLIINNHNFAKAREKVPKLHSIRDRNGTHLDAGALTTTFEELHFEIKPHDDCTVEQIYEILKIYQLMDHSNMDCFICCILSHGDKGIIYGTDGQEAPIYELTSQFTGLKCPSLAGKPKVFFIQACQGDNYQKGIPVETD
Chain of caspase-8 (Q14790 385-479 limits assumed): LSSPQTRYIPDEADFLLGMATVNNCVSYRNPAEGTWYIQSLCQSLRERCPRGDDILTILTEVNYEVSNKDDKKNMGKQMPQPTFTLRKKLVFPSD
The target of another test is T7, caspase-5 (Homo sapiens, UniProt P51878).
T7 sequence (P51878 137-327 limits assumed): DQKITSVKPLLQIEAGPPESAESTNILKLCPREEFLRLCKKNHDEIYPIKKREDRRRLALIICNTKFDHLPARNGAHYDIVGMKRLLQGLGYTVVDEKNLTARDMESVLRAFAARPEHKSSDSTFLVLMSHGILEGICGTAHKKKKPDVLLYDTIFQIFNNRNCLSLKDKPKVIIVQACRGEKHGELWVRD
T7 sequence (P51878 347-434 limits assumed): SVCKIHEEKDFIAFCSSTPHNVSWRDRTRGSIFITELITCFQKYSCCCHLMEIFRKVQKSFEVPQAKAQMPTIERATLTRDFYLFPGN
The experiment in a line: In vitro inhibition assay, caspase-5. Put shortly:
as §1

A further test concerns the target T8, caspase-4 (Homo sapiens, UniProt P49662).
T8 sequence (P49662 81-270 limits assumed): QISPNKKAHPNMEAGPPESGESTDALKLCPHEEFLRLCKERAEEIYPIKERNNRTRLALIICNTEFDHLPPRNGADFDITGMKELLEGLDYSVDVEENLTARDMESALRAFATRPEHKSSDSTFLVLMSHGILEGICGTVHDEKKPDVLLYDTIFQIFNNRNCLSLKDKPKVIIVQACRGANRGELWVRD
T8 sequence (P49662 290-377 limits assumed): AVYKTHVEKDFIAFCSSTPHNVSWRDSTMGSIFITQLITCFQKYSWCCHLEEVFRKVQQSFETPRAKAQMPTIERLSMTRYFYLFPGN
The experiment in a line: In vitro inhibition assay, caspase-4. Put shortly: as §1

For the next test, the target named is T9, caspase-11 (Mus musculus, UniProt P70343).
T9 sequence (P70343 81-266 limits assumed): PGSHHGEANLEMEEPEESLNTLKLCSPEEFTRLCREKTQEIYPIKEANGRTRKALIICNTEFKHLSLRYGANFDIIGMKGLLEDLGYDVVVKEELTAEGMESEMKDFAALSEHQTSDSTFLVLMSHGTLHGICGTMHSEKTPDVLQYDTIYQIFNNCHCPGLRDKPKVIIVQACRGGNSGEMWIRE
T9 sequence (P70343 286-373 limits assumed): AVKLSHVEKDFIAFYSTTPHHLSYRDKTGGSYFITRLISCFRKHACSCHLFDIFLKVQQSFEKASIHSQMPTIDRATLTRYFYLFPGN
As to the kind of experiment: In vitro inhibition assay, caspase-11. Put shortly:
as §1

In the case of `COC(=O)CC[C@H](NC(=O)[C@H](CC(C)C)NC(=O)OCc1ccccc1)C(=O)N[C@@H](Cc1c[nH]cn1)C(=O)N[C@@H](CC(=O)OC)C(=O)CF` [z-LEHD-FMK] (Cbz-LE(OMe)HD(OMe)-CH2F), the IC50 at caspase-6 is 0.11 ± 0.06 µM; against caspase-9, 1.5 µM and 1.58 µM; on caspase-1, 0.82 ± 0.13 µM; against caspase-10, 3.59 ± 1.27 µM; on caspase-7, 3.9 ± 0.29 µM; at caspase-3, 1.07 ± 0.18 µM. Besides, the IC50 on caspase-8 amounted to 0.07 ± 0.01 µM; against caspase-5 it was 2.31 ± 0.31 µM.
For `CC[C@H](C)[C@H](NC(=O)OCc1ccccc1)C(=O)N[C@@H](CCC(=O)OC)C(=O)N[C@H](C(=O)N[C@@H](CC(=O)OC)C(=O)CF)[C@@H](C)O` [z-IETD-FMK] (Cbz-IE(OMe)TD(OMe)-CH2F), the IC50 was 0.06 ± 0.04 µM on caspase-6; 3.7 µM and 3.65 µM at caspase-9; 5.72 ± 0.47 µM on caspase-1; 5.76 ± 1.1 µM against caspase-10; 2.63 ± 0.54 µM against caspase-7; 1.88 ± 0.26 µM on caspase-3. For the same molecule, the values for the IC50 on caspase-8 and at caspase-5 were 0.35 ± 0.1 µM and 19.9 ± 1.19 µM, respectively.
Consider `CCO[C@@H]1OC(=O)C[C@@H]1NC(=O)[C@@H]1CCCN1C(=O)[C@@H](NC(=O)c1ccc(N)c(Cl)c1)C(C)(C)C` [VX-765, (S)-1-((S)-2-{[1-(4-amino-3-chloro-phenyl)-methanoyl]-amino}-3,3-dimethyl-butanoyl)-pyrrolidine-2-carboxylic acid ((2R,3S)-2-ethoxy-5-oxo-tetrahydro-furan-3-yl)-amide], for which the IC50 on caspase-6 was above 100 µM; on caspase-9 it was 4 µM and 4.01 µM; against caspase-1, 0.53 ± 0.09 µM; on caspase-10 it was 42 µM and 42.3 µM; on caspase-7 it was above 100 µM; on caspase-3, above 100 µM. For the same molecule, the IC50 on caspase-4 is 30.1 ± 2.67 µM; against caspase-8 it was 1 µM and 1.02 µM; against caspase-5 it was 19.5 ± 1.37 µM; on caspase-11 it was 81 ± 2.77 µM.
